Laboratory results as given in ChEMBL document CHEMBL1800057, “Discovery of dual inducible/neuronal nitric oxide synthase (iNOS/nNOS) inhibitor development candidate 4-((2-cyclobutyl-1H-imidazo[4,5-b]pyrazin-1-yl)methyl)-7,8-difluoroquinolin-2(1H)-one (KD7332) part 2: identification of a novel, potent, and selective series of benzimidazole-quinolinone …” (J Med Chem, 2010).

Experiments:
[1] = target: T1, Nitric oxide synthase 3 (Homo sapiens) (UniProt P29474); assay: Inhibition of human eNOS expressed in HEK293 cells assessed as inhibition A23187 induced nitric oxide production at 100 uM incubated for 24 hrs measured after 18 hrs of […] challenge using 2,3-diaminonaphthalene by fluorescence assay; type: cell-based
T1 sequence (whole entry): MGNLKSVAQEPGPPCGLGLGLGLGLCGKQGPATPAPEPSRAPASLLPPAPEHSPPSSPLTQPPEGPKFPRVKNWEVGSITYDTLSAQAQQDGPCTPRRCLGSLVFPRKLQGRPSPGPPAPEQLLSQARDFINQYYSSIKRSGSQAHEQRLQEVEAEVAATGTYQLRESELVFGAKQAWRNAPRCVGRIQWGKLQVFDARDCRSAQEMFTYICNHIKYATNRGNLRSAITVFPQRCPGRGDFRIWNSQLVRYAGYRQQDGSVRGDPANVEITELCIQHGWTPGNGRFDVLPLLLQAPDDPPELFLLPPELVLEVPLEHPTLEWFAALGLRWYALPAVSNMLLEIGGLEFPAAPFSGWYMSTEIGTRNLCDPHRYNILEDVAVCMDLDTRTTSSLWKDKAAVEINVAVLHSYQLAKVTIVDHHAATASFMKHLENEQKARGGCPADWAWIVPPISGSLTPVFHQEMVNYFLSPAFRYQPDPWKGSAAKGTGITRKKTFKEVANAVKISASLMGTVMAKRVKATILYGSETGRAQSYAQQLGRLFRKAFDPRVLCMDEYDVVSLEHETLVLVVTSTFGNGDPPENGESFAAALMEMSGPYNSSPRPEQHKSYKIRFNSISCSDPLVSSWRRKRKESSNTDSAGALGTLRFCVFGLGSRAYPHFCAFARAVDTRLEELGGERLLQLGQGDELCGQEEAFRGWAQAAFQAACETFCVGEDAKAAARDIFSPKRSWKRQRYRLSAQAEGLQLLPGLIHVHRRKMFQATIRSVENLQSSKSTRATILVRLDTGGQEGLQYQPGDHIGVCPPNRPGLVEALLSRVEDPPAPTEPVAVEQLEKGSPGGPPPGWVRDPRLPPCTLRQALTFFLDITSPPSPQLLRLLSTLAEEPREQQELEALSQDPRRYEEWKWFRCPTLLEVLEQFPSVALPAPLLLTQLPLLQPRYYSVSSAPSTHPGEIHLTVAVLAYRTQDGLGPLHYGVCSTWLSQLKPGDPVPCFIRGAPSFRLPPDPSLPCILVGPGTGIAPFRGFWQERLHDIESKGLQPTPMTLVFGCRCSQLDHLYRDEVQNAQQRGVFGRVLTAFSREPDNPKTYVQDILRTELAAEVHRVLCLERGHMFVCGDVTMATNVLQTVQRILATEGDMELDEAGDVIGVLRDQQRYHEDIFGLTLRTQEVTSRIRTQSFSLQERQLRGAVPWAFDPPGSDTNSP

Homo sapiens [2] = species on record: Homo sapiens; assay: Ratio of IC50 for human nNOS to EC50 for human iNOS
Nitric oxide synthase 1 [3] = target: T2, Nitric oxide synthase 1 (Homo sapiens, UniProt P29475); assay: Inhibition of human nNOS expressed in HEK293 cells assessed as inhibition ionomycin induced nitric oxide production incubated for 24 hrs measured after 18 hrs of ionomycin challenge using 2,3-diaminonaphthalene by fluorescence assay; type: cell-based
T2 sequence (P29475 whole entry): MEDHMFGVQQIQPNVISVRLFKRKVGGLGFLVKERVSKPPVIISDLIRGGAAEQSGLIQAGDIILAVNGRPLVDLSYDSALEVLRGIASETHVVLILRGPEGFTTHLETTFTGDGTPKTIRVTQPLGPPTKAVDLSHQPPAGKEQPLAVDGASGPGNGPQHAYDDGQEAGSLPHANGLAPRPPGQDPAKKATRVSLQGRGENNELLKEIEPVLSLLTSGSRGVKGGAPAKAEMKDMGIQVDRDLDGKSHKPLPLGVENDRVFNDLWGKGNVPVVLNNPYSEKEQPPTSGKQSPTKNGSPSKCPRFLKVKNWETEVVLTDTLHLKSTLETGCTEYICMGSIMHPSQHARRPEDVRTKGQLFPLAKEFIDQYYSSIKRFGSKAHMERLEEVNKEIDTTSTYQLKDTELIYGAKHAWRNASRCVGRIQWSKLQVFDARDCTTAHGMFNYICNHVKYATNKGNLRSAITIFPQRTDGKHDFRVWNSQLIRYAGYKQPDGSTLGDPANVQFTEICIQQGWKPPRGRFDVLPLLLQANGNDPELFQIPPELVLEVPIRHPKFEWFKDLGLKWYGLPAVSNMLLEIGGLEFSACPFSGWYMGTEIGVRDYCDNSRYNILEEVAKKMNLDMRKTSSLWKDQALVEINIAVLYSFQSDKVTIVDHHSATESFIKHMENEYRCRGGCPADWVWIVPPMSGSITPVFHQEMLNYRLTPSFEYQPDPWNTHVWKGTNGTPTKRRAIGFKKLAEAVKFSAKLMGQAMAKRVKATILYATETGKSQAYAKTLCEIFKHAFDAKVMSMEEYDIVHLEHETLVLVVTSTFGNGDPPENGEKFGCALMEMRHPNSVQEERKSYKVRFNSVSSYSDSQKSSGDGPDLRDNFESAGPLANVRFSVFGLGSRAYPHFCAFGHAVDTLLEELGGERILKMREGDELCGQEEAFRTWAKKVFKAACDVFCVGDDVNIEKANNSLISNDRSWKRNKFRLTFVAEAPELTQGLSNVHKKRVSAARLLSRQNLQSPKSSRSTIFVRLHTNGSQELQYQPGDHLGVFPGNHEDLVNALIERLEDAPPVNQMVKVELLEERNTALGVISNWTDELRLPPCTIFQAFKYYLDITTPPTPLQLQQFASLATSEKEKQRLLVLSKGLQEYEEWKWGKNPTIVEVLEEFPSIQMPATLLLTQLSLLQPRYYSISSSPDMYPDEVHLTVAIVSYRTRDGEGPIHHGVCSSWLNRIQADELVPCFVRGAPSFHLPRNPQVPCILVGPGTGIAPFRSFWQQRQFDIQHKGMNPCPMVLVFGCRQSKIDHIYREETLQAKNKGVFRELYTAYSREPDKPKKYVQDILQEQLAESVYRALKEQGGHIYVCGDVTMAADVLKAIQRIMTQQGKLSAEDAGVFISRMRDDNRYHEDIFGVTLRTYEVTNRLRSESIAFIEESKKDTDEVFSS
Summary of the method: (§1)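 HEK293 cells transfected for 4 h at 37 °C with human nNOS (10 μg) or human eNOS (15 μg) plasmid (Fugene 6, 3:1). Cells replated at 5e5 cells/mL and dosed with compound at once; SEITU (100 μM final) as positive control. After 24 h, cells activated with A23187 (83 nM final) for eNOS or ionomycin (30 μM final) for nNOS. NO read 18 h later as nitrite-DAN fluorescence.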

Liver = assay: Half life in mouse liver microsomes assessed as formation of oxidation product and glucuronide conjugate; type: ADME, Microsome
Summary of the method: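 Mouse liver microsomes run under combined phase I oxidation and phase II glucuronide conjugation; half-life reported in minutes.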

Nitric oxide synthase 1 [4] = target: T2, Nitric oxide synthase 1; assay: Inhibition of human nNOS expressed in HEK293 cells assessed as inhibition ionomycin induced nitric oxide production at 10 uM incubated for 24 hrs measured after 18 hrs of ionomycin challenge using 2,3-diaminonaphthalene by fluorescence assay; type: cell-based
Nitric oxide synthase 3 = target: T3, Nitric oxide synthase 3 (Homo sapiens, UniProt P29474); assay: Inhibition of human eNOS expressed in HEK293 cells assessed as inhibition A23187 induced nitric oxide production incubated for 24 hrs measured after 18 hrs of […] challenge using 2,3-diaminonaphthalene by fluorescence assay; type: cell-based; summary of the method: as §1
T3 sequence (P29474 whole entry): T1 sequence (whole entry)

Homo sapiens [5] = species on record: Homo sapiens; assay: Ratio of IC50 for human eNOS to EC50 for human iNOS
[6] = target: Nitric oxide synthase, inducible (Homo sapiens, UniProt P35228); assay: Inhibition of human iNOS expressed in HEK293 cells assessed as inhibition of nitric oxide production after 18 hrs using 2,3-diaminonaphthalene by fluorescence assay; type: cell-based
Chain of Nitric oxide synthase, inducible (Homo sapiens, UniProt P35228) (P35228 whole entry): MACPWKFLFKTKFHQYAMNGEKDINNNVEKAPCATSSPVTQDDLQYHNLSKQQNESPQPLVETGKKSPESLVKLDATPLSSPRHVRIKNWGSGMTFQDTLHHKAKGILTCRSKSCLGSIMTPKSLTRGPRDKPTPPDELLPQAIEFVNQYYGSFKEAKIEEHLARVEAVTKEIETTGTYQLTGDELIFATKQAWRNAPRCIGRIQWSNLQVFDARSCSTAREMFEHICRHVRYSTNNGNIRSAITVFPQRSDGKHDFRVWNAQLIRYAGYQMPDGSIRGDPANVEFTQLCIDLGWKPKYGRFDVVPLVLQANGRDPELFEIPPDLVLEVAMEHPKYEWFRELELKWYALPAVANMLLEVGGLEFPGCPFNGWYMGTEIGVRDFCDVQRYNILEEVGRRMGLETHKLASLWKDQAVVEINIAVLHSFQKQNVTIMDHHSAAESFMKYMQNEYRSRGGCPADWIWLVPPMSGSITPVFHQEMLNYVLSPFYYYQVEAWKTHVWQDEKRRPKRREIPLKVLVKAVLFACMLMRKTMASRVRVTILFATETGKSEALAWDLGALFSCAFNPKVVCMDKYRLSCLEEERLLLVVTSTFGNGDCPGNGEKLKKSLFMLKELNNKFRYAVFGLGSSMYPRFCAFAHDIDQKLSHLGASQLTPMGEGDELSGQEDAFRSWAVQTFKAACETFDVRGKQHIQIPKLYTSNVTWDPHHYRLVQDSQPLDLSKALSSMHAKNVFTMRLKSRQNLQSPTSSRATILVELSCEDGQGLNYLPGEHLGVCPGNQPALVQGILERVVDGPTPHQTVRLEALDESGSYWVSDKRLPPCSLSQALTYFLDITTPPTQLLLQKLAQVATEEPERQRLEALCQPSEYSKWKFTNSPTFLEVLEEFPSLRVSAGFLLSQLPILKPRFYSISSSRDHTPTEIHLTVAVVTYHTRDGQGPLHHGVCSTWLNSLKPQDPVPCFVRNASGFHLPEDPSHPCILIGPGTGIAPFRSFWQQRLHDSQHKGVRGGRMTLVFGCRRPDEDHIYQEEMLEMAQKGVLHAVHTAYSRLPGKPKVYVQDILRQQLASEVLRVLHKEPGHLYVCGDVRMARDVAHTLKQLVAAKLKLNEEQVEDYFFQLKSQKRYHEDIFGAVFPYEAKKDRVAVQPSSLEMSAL
Summary of the method: (§2)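 HEK293 cells grown to ~70% confluence in DMEM/10% FBS with pen/strep, transiently transfected with 10 μg human or murine iNOS plasmid plus Fugene 6 for 4 h at 37 °C, 10% CO2. Cells replated at 5e5 cells/mL and dosed with compound at once; 1400W (100 μM final) as positive control. After 18 h, DAN (10 μg/mL final) in HCl (0.1 N final) added for 20 min at room temperature. Fluorescence read after NaOH (0.12 N final).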

[7] = AUC in mouse at 3 mg/kg, iv and 10 mg/kg, po; type: ADME, organism-based; conditions: plasma
[8] = Cmax in mouse at 3 mg/kg, iv and 10 mg/kg, po; type: ADME, organism-based; conditions: in vivo
Mus musculus = assay: Inhibition of LPS-induced iNOS activation in BALB/c mouse assessed as plasma nitrate levels at 30 mg/kg administered via oral gavage before LPS challenge measured after 6 to 8 hrs using 2,3-diaminonaphthalene by fluorescence assay relative to control; type: functional
Summary of the method: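 Male BALB/c mice dosed by oral gavage (90% PEG/5% Tween 80/5% PVP + 0.5% w/v CMC) immediately before LPS (10 mg/kg ip in 0.9% NaCl). Mice killed at 6 h. EDTA plasma analysed for nitrate and drug levels; nitrite measured by DAN fluorescence.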

[9] = target: T4, Nitric oxide synthase, inducible (Mus musculus, UniProt P29477); assay: Inhibition of mouse iNOS expressed in HEK293 cells assessed as inhibition of nitric oxide production after 18 hrs using 2,3-diaminonaphthalene by fluorescence assay; type: cell-based; summary of the method: as §2
T4 sequence (P29477 whole entry): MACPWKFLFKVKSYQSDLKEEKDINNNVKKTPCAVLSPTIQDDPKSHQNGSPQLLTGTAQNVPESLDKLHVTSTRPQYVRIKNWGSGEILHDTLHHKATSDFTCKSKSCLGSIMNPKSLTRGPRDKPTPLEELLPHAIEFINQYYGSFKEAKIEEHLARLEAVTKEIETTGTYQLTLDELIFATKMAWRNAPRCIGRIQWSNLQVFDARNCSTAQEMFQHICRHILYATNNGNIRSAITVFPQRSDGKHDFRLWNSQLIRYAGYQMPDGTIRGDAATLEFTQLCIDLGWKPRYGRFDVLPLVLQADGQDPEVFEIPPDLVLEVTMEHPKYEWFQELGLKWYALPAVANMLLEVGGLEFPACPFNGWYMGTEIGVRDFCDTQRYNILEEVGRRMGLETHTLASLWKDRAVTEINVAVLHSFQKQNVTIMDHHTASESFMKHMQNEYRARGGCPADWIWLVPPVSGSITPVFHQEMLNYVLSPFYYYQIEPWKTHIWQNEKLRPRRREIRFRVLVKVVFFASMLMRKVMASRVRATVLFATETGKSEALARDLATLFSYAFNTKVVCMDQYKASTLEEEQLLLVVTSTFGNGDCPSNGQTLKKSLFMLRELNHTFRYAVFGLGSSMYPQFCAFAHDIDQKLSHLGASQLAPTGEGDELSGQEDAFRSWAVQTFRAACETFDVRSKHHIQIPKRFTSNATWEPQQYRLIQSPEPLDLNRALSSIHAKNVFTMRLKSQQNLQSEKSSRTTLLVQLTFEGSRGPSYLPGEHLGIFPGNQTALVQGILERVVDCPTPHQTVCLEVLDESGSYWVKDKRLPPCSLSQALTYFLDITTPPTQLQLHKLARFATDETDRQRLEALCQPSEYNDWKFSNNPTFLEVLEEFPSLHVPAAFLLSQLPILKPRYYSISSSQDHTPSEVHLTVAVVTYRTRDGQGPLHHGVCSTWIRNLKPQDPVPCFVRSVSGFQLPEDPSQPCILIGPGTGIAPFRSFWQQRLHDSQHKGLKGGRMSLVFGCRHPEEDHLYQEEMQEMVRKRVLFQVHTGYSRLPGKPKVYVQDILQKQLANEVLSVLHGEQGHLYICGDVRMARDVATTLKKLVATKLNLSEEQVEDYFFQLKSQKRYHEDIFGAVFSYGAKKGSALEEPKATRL

[10] = Half life in mouse at 10 mg/kg, po; type: ADME, organism-based; design: dose 10 mg/kg, route oral; conditions: in vivo
[11] = AUC in rhesus monkey at 3 mg/kg, iv and 10 mg/kg, po; type: ADME, organism-based, Macaca mulatta; conditions: plasma
Summary of the method: (§3)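 Rhesus pharmacokinetics: 3 mg/kg iv and 10 mg/kg po, HCl salt. Clp, t1/2, Vdss, Cmax, AUC, oral t1/2 and %F reported.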

[12] = Half life in rhesus monkey at 10 mg/kg, po; type: ADME, organism-based, Macaca mulatta; design: dose 10 mg/kg, route oral; conditions: in vivo
[13] = Bioavailability in rhesus monkey at 3 mg/kg, iv and 10 mg/kg, po; type: ADME, organism-based, Macaca mulatta; conditions: in vivo; summary of the method: as §3
[14] = Plasma clearance in rhesus monkey at 3 mg/kg, iv and 10 mg/kg, po; type: ADME, organism-based, Macaca mulatta; summary of the method: as §3
[15] = Volume of distribution at steady state in rhesus monkey at 3 mg/kg, iv and 10 mg/kg, po; type: ADME, organism-based, Macaca mulatta; conditions: in vivo, read-out: Vdss; summary of the method: as §3
[16] = Cmax in rhesus monkey at 3 mg/kg, iv and 10 mg/kg, po; type: ADME, organism-based, Macaca mulatta; conditions: in vivo; summary of the method: as §3
[17] = Half life in rhesus monkey at 3 mg/kg, iv and 10 mg/kg, po; type: ADME, organism-based, Macaca mulatta; conditions: in vivo; summary of the method: as §3

Compound | inhibition [1] [%] | Ratio EC50 (Homo sapiens [2]) | EC50 (Nitric oxide synthase 1 [3]) [µM] | t1/2 (Liver) [h] | inhibition (Nitric oxide synthase 1 [4]) [%] | EC50 (Nitric oxide synthase 3) [µM] | Ratio EC50 (Homo sapiens [5]) | EC50 [6] [µM] | AUC [7] [ng·h/mL] | Cmax [8] [ng/mL] | EC50 [9] [µM] | half-life [10] [h] | AUC [11] [ng·h/mL] | half-life [12] [h] | bioavailability [13] [%] | clearance [14] [mL/min/kg] | Vd [15] [L/kg] | Cmax [16] [ng/mL] | half-life [17] [h] | inhibition in vivo at 30 mg/kg (Mus musculus) [%]
O=c1cc(Cn2c(-c3ccccn3)nc3ccccc32)c2ccc(F)c(F)c2[nH]1 | < 50 | > 0.5 | > 10 | 1.1 | < 50 | > 100 | > 6 | 18 | – | – | – | – | – | – | – | – | – | – | – | –
O=c1cc(Cn2c(CC3CCCC3)nc3ccccc32)c2ccc(F)c(F)c2[nH]1 | < 50 | > 6 | > 10 | > 2 | < 50 | > 100 | > 56 | 1.77 | – | – | – | – | – | – | – | – | – | – | – | –
CN(C)c1ccnc2c1nc(C1CCC1)n2Cc1cc(=O)[nH]c2c(F)c(F)ccc12 | < 50 | 5.9 | 1 | 0.13 | – | > 100 | > 590 | 0.17 | 700 | 400 | 1.8 | 1.4 | – | – | – | – | – | – | – | 30
Cl.O=c1cc(Cn2c(C3CCC3)nc3nccnc32)c2ccc(F)c(F)c2[nH]1 | – | – | – | – | – | – | – | – | – | – | – | – | 18000 | 9 | 63 | 6 | 3 | 3300 | 13 | –

Further lines, with some results ahead:

inhibition [1] [%] | Ratio EC50 (Homo sapiens [2]) | EC50 (Nitric oxide synthase 1 [3]) [µM] | t1/2 (Liver) [h] | inhibition (Nitric oxide synthase 1 [4]) [%] | EC50 (Nitric oxide synthase 3) [µM] | Ratio EC50 (Homo sapiens [5]) | EC50 [6] [µM] | AUC [7] [ng·h/mL] | Cmax [8] [ng/mL] | EC50 [9] [µM] | half-life [10] [h] | AUC [11] [ng·h/mL] | half-life [12] [h] | bioavailability [13] [%] | clearance [14] [mL/min/kg] | Vd [15] [L/kg] | Cmax [16] [ng/mL] | half-life [17] [h] | Compound | inhibition in vivo at 30 mg/kg (Mus musculus) [%]
– | – | – | – | – | – | – | – | – | – | – | – | 23000 | 10 | 93 | 4.3 | 1.2 | 1800 | 6.8 | Cl.O=c1cc(Cn2c(C3CCC3)nc3nccnc32)c2cccc(F)c2[nH]1 | –
– | – | – | – | – | – | – | – | – | – | – | – | 21000 | 6.1 | 100 | 8.6 | 1.8 | 3400 | 6.6 | Cl.O=c1cc(Cn2c(C3CC(F)(F)C3)nc3nccnc32)c2cccc(F)c2[nH]1 | –
